Test results reported in ChEMBL document CHEMBL4431333, “Synthesis, Antibacterial, and Anticancer Evaluation of Novel Spiramycin-Like Conjugates Containing C(5) Triazole Arm” (J Med Chem, 2016).
Converted amounts (≈) assume the structure as drawn. The source made the active and inactive calls. No cut-off for these calls is given here.

What was measured:
Staphylococcus aureus [1] = test: Antibacterial activity against methicillin-resistant Staphylococcus aureus isolate 1 after 18 hrs by serial microdilution method; assay type: functional
Method in brief: (§1)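 Clinical MRSA isolates, confirmed by cefoxitin 30 μg disc diffusion (EUCAST) and PCR for mecA. MIC by EUCAST broth microdilution in Mueller–Hinton II broth. Compounds dissolved in DMSO and diluted in broth, tested at 0.064–64 μg mL−1. Final inoculum approximately 5 × 10^5 CFU mL−1. Read after 18 h at 35 ± 2 °C.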

Streptococcus pneumoniae = test: Antibacterial activity against Streptococcus pneumoniae ATCC 49619 after 18 hrs by serial microdilution method; assay type: functional
[2] = test system: Staphylococcus epidermidis; test: Antibacterial activity against Staphylococcus epidermidis ATCC 12228 after 18 hrs by serial microdilution method; assay type: functional
Micrococcus luteus = test: Antibacterial activity against Micrococcus luteus ATCC 10240 after 18 hrs by serial microdilution method; assay type: functional
Staphylococcus aureus [3] = test: Antibacterial activity against methicillin-resistant Staphylococcus aureus isolate 2 after 18 hrs by serial microdilution method; assay type: functional; method in brief: as §1
Bacillus spizizenii = test: Antibacterial activity against Bacillus subtilis ATCC 6633 after 18 hrs by serial microdilution method; assay type: functional
[4] = test system: Staphylococcus epidermidis; test: Antibacterial activity against Staphylococcus epidermidis ATCC 49134 after 18 hrs by serial microdilution method; assay type: functional
NHDF = test: Cytotoxicity against HDF assessed as reduction in cell survival after 72 hrs by sulforhodamine B assay; assay type: cell-based, Homo sapiens
[5] = (§2) Selectivity index, ratio of IC50 for HDF to IC50 for human KB cells
HeLa = test: Cytotoxicity against human HeLa cells assessed as reduction in cell survival after 72 hrs by sulforhodamine B assay; assay type: functional, cell-based
KB = test: Cytotoxicity against human KB cells assessed as reduction in cell survival after 72 hrs by sulforhodamine B assay; assay type: functional, cell-based
MCF7 = test: Cytotoxicity against human MCF7 cells assessed as reduction in cell survival after 72 hrs by sulforhodamine B assay; assay type: functional, cell-based
HepG2 = test: Cytotoxicity against human HepG2 cells assessed as reduction in cell survival after 72 hrs by sulforhodamine B assay; assay type: functional, cell-based
[6] = Solubility of compound in water; assay type: physicochemical
[7] = Octanol-water partition coefficient, log P of compound after 1 hr by UV-visible spectrophotometric analysis; assay type: physicochemical
[8] = (§3) Selectivity index, ratio of IC50 for HDF to IC50 for human HepG2 cells
[9] = (§4) Selectivity index, ratio of IC50 for HDF to IC50 for human HeLa cells
[10] = (§5) Selectivity index, ratio of IC50 for HDF to IC50 for human MCF7 cells
Homo sapiens [11] = organism: Homo sapiens; test: as §3
Homo sapiens [12] = organism: Homo sapiens; test: as §4
Homo sapiens [13] = organism: Homo sapiens; test: as §5
Homo sapiens [14] = organism: Homo sapiens; test: as §2

CO/C1=C\CC(=O)O[C@H](C)C/C=C/C=C/[C@H](O[C@H]2CC[C@H](N(C)C)[C@@H](C)O2)[C@H](C)C[C@@H]2C[C@H](OCc3cn([C@H]4O[C@@H](CO)[C@@H](O)[C@@H](O)[C@@H]4O)nn3)O[C@@H]12
MIC (Staphylococcus aureus [1]; isolate 1, 18 h): > 85.2 µM | MIC (Streptococcus pneumoniae; ATCC 49619, 18 h): 10.7 µM (≈ 8 µg/mL) | MIC ([2]; ATCC 12228, 18 h): > 85.2 µM | MIC (Micrococcus luteus; ATCC 10240, 18 h): 85.2 µM (≈ 64 µg/mL) | MIC (Staphylococcus aureus [3]; isolate 2, 18 h): > 85.2 µM | MIC (Bacillus spizizenii; ATCC 6633, 18 h): 85.2 µM (≈ 64 µg/mL) | MIC ([4]; ATCC 49134, 18 h): > 85.2 µM

O=c1[nH]cc(F)c(=O)[nH]1 [FLUOROURACIL]
IC50 (NHDF; Homo sapiens, NHDF, 72 h): 7.02 µM | Ratio IC50 [5]: 1.45

SPIRAMYCIN [listing 1 of 2 here]
IC50 (HeLa; hela): 34.4 µM | IC50 (KB; kb): 31.3 µM | IC50 (MCF7; mcf7): 33.1 µM | IC50 (HepG2; hepg2): 30.5 µM | solubility ([6]; buffer): 4500 µg/mL | logP ([7]; 1 h): 0.58 | IC50 (NHDF; nhdf): 31.1 µM

CO/C1=C\CC(=O)O[C@H](C)C/C=C/C=C/[C@H](O[C@H]2CC[C@H](N(C)C)[C@@H](C)O2)[C@H](C)C[C@@H]2C[C@H](OCc3cn([C@H]4C[C@H](n5cc(C)c(=O)[nH]c5=O)O[C@@H]4CO)nn3)O[C@@H]12
solubility ([6]; buffer): Insoluble

CO/C1=C\CC(=O)O[C@H](C)C/C=C/C=C/[C@H](O[C@H]2CC[C@H](N(C)C)[C@@H](C)O2)[C@H](C)C[C@@H]2C[C@H](OCc3cn(C4CCCCC4)nn3)O[C@@H]12
solubility ([6]; buffer): Insoluble

CO/C1=C\CC(=O)O[C@H](C)C/C=C/C=C/[C@H](O[C@H]2CC[C@H](N(C)C)[C@@H](C)O2)[C@H](C)C[C@@H]2C[C@H](OCc3ccc(F)cc3)O[C@@H]12
Activity (Staphylococcus aureus [1]): inactive | solubility ([6]; buffer): Insoluble | Activity (Streptococcus pneumoniae): inactive | Activity [2]: inactive | Activity (Micrococcus luteus): inactive | Activity (Bacillus spizizenii): inactive

COC1=C\[C@@H](CC=O)C[C@@H](C)[C@@H](O[C@H]2CC[C@H](N(C)C)[C@@H](C)O2)/C=C/C=C/C[C@@H](C)OC(=O)\C=C\1
Ratio IC50 [8]: 1.03 | MIC (Staphylococcus aureus [1]; isolate 1, 18 h): 32.7 µM (≈ 16 µg/mL) | IC50 (HeLa; Homo sapiens, HeLa, 72 h): 127 µM | IC50 (KB; Homo sapiens, KB, 72 h): 133 µM | IC50 (MCF7; Homo sapiens, MCF7, 72 h): 131 µM | IC50 (HepG2; Homo sapiens, HepG2, 72 h): 135 µM | solubility ([6]; water, read-out: solubility): 700 µg/mL (≈ 1430 µM) | MIC (Streptococcus pneumoniae; ATCC 49619, 18 h): 4.08 µM (≈ 2 µg/mL) | Ratio IC50 [9]: 1.1 | MIC ([2]; ATCC 12228, 18 h): 16.3 µM (≈ 8 µg/mL) | MIC (Micrococcus luteus; ATCC 10240, 18 h): 8.17 µM (≈ 4 µg/mL) | logP at 1 h [7]: 0.74 | IC50 (NHDF; Homo sapiens, NHDF, 72 h): 139 µM | MIC (Staphylococcus aureus [3]; isolate 2, 18 h): 32.7 µM (≈ 16 µg/mL) | MIC (Bacillus spizizenii; ATCC 6633, 18 h): 16.3 µM (≈ 8 µg/mL) | Ratio IC50 [10]: 1.07 | MIC ([4]; ATCC 49134, 18 h): 16.3 µM (≈ 8 µg/mL) | Ratio IC50 [5]: 1.05

O=c1[nH]c(=O)n([C@H]2C[C@H](O)[C@@H](CO)O2)cc1F [FLOXURIDINE]
Ratio IC50 [5]: 1.5

CO/C1=C\CC(=O)O[C@H](C)C/C=C/C=C/[C@H](O[C@H]2CC[C@H](N(C)C)[C@@H](C)O2)[C@H](C)C[C@@H]2C[C@H](OCc3cn(CC4CCOCC4)nn3)O[C@@H]12
Activity (Staphylococcus aureus [1]): inactive | solubility ([6]; buffer): Insoluble | Activity (Streptococcus pneumoniae): inactive | Activity [2]: inactive | Activity (Micrococcus luteus): inactive | Activity (Staphylococcus aureus [3]): inactive | Activity (Bacillus spizizenii): inactive | Activity [4]: inactive

CO/C1=C\CC(=O)O[C@H](C)C/C=C/C=C/[C@H](O[C@H]2CC[C@H](N(C)C)[C@@H](C)O2)[C@H](C)C[C@@H]2C[C@H](OCc3cn([C@H]4O[C@@H](CO)[C@H](O)[C@@H](O)[C@@H]4O)nn3)O[C@@H]12
MIC (Staphylococcus aureus [1]; isolate 1, 18 h): > 85.2 µM | MIC (Streptococcus pneumoniae; ATCC 49619, 18 h): 10.7 µM (≈ 8 µg/mL) | MIC ([2]; ATCC 12228, 18 h): 85.2 µM (≈ 64 µg/mL) | MIC (Micrococcus luteus; ATCC 10240, 18 h): 85.2 µM (≈ 64 µg/mL) | MIC (Staphylococcus aureus [3]; isolate 2, 18 h): > 85.2 µM | MIC (Bacillus spizizenii; ATCC 6633, 18 h): 85.2 µM (≈ 64 µg/mL) | MIC ([4]; ATCC 49134, 18 h): 85.2 µM (≈ 64 µg/mL)

CO/C1=C\CC(=O)O[C@H](C)C/C=C/C=C/[C@H](O[C@H]2CC[C@H](N(C)C)[C@@H](C)O2)[C@H](C)C[C@@H]2C[C@H](OCc3cn(C4CCCCCC4)nn3)O[C@@H]12
solubility ([6]; buffer): Insoluble

SPIRAMYCIN [listing 2 of 2 here]
Ratio IC50 (Homo sapiens [11]): 1.02 | MIC (Staphylococcus aureus [1]): 9.49 µM | MIC (Streptococcus pneumoniae): 0.3 µM | Ratio IC50 (Homo sapiens [12]): 0.9 | MIC [2]: 2.37 µM | MIC (Micrococcus luteus): 0.3 µM | MIC (Staphylococcus aureus [3]): 4.74 µM | MIC (Bacillus spizizenii): 0.59 µM | Ratio IC50 (Homo sapiens [13]): 0.94 | MIC [4]: 2.37 µM | Ratio IC50 (Homo sapiens [14]): 0.9

C=CCO[C@H]1C[C@H]2C[C@@H](C)[C@@H](O[C@H]3CC[C@H](N(C)C)[C@@H](C)O3)/C=C/C=C/C[C@@H](C)OC(=O)C/C=C(\OC)[C@@H]2O1
Activity (Staphylococcus aureus [1]): inactive | solubility ([6]; buffer): Insoluble | Activity (Streptococcus pneumoniae): inactive | Activity [2]: inactive | Activity (Micrococcus luteus): inactive | Activity (Bacillus spizizenii): inactive

C#CCO[C@H]1C[C@H]2C[C@@H](C)[C@@H](O[C@H]3CC[C@H](N(C)C)[C@@H](C)O3)/C=C/C=C/C[C@@H](C)OC(=O)C/C=C(\OC)[C@@H]2O1
Activity (Staphylococcus aureus [1]): inactive | solubility ([6]; buffer): Insoluble | Activity (Streptococcus pneumoniae): inactive | Activity [2]: inactive | Activity (Micrococcus luteus): inactive | Activity (Staphylococcus aureus [3]): inactive | Activity (Bacillus spizizenii): inactive | Activity [4]: inactive

CO/C1=C\CC(=O)O[C@H](C)C/C=C/C=C/[C@H](O[C@H]2CC[C@H](N(C)C)[C@@H](C)O2)[C@H](C)C[C@@H]2C[C@H](OCc3cn(CC4CCCCC4)nn3)O[C@@H]12
solubility ([6]; buffer): Insoluble

CO/C1=C\CC(=O)O[C@H](C)C/C=C/C=C/[C@H](O[C@H]2CC[C@H](N(C)C)[C@@H](C)O2)[C@H](C)C[C@@H]2C[C@H](OCc3cn(Cc4ccccc4)nn3)O[C@@H]12
solubility ([6]; buffer): Insoluble

Cc1cn([C@H]2C[C@H](N=[N+]=[N-])[C@@H](CO)O2)c(=O)[nH]c1=O [ZIDOVUDINE]
IC50 (MCF7; Homo sapiens, MCF7, 72 h): 7.67 µM | Ratio IC50 [9]: 1.34 | Ratio IC50 [10]: 1.88 | Ratio IC50 [5]: 1.48

Nc1ccn([C@@H]2O[C@H](CO)[C@@H](O)[C@@H]2O)c(=O)n1 [CYTARABINE]
Ratio IC50 [5]: 1.23
